Fewer inactive variants are shown than the library holds.
B1: tRNA (parent)
chain: GUUCCGUUGGCGUAAUGGUAACGCGUCUCCCUCCUAAGGAGAAGACUGCGGGUUCGAGUCCCGUACGGAACG

Variants of: B1
Test: yeast fitness relative to wild type (ratio to wild type); higher = fitter; tRNA-Arg(CCU), competitive growth, 37 C, YPD
In short: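 Changes in genotype frequencies gave Darwinian fitness relative to wild type. Frequencies were read by 100-nucleotide paired-end sequencing of gene amplicons before and after pooled Saccharomyces cerevisiae strains, carrying tRNA-Arg(CCU) gene variants at the native locus, were competed in YPD at 37°C for 24 hours in six replicates. A genotype was kept only with ≥ 100 starting reads, and estimates < 0.5 were set to 0.5.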
Work on C4U U16A A20U U35C G39C A42C G48A yielded a yeast fitness of 0.582. C4U U16A A37U A65U showed a yeast fitness of at most 0.5. With C4U U16A A37U C49U C61G A70G the yeast fitness was at most 0.5. C4U U16A A65C gave a yeast fitness of 0.612. Variant C4U U16A U26C C27A U47C has a yeast fitness of at most 0.5. C4U U16C C34A A42U showed a yeast fitness of 0.726. Work on C4U U16C U32A G58A C60U yielded a yeast fitness of at most 0.5. Work on C4U U16G A43U yielded a yeast fitness of 1.13. Variant C4U U19A has a yeast fitness of 1.04. Variant C4U U19A A42C has a yeast fitness of 0.825. For C4U U19A C27G A43U C46A C49U, the yeast fitness was at most 0.5. With C4U U19A C30G A36C the yeast fitness was 0.55. Variant C4U U19C has a yeast fitness of 0.927. In the case of C4U U19C A43U, the yeast fitness is reported as 0.955. Variant C4U U19C C31A has a yeast fitness of at most 0.5. Work on C4U U26A yielded a yeast fitness of 0.86. Variant C4U U26A C46U has a yeast fitness of 0.972. C4U U26A G38A G63C showed a yeast fitness of at most 0.5. In the case of C4U U26A G52C, the yeast fitness is reported as 0.569. C4U U26C A42U G50C A65U gave a yeast fitness of 0.552. Variant C4U U26C C31A C49G G63C A69U has a yeast fitness of at most 0.5. C4U U26C G44A gave a yeast fitness of 0.569. C4U U28C showed a yeast fitness of 1.02. Variant C4U U28C A36C has a yeast fitness of at most 0.5. In the case of C4U U28C A36C G51A C66A, the yeast fitness is reported as at most 0.5. With C4U U28C C29U G63C A65U the yeast fitness was at most 0.5. In the case of C4U U28G, the yeast fitness is reported as 0.772. C4U U28G C61U C62U gave a yeast fitness of at most 0.5. C4U U32A A69U gave a yeast fitness of 0.601. Variant C4U U32A G41C A43C has a yeast fitness of at most 0.5. With C4U U32A U35C the yeast fitness was 0.511. Variant C4U U32G A40C has a yeast fitness of 0.57. With C4U U32G A57G the yeast fitness was at most 0.5. With C4U U35A A43U C62U G67C G68A the yeast fitness was at most 0.5. Variant C4U U35A G44C C66U G67U A70G has a yeast fitness of at most 0.5. For C4U U35C A70U, the yeast fitness was 0.711. C4U U35G A45U gave a yeast fitness of 0.583. With C4U U35G A65G the yeast fitness was 0.607. C4U U47A G51C A70U gave a yeast fitness of at most 0.5. C4U U47A G67A showed a yeast fitness of 0.607. For C4U U47A U54C C61A, the yeast fitness was at most 0.5. Work on C4U U54A C62U yielded a yeast fitness of at most 0.5. For C4U U59A, the yeast fitness was 0.999. C4U U59C C61A showed a yeast fitness of at most 0.5. For C4U U59G, the yeast fitness was 0.909. With C4U U64A the yeast fitness was 0.852. C4U U64G gave a yeast fitness of 1.09. In the case of C5A A14C A21U C34U G38C, the yeast fitness is reported as at most 0.5. For C5A A14C A43C, the yeast fitness was at most 0.5. C5A A14C A45G showed a yeast fitness of at most 0.5. For C5A A14C C49A, the yeast fitness was at most 0.5. C5A A14C U26A C34U C55G gave a yeast fitness of at most 0.5. Variant C5A A14G has a yeast fitness of 0.912. In the case of C5A A14G A15G C22G A37U, the yeast fitness is reported as at most 0.5. In the case of C5A A14G A20G C30A A40U G41C C61G G63C, the yeast fitness is reported as at most 0.5. In the case of C5A A14G A20U A37C C49A, the yeast fitness is reported as at most 0.5. C5A A14G A37G C49G C55U G56C G68A showed a yeast fitness of at most 0.5. For C5A A14G C22G A37U, the yeast fitness was 0.683. With C5A A14G C22G C60U C61U the yeast fitness was at most 0.5. Work on C5A A14G C24A C66G yielded a yeast fitness of at most 0.5. With C5A A14G C24A U32C the yeast fitness was at most 0.5. C5A A14G C24G C31U A43G showed a yeast fitness of at most 0.5. In the case of C5A A14G C31U, the yeast fitness is reported as 0.721. C5A A14G C55A A70U showed a yeast fitness of at most 0.5. For C5A A14G U26A A37U G41A C62U, the yeast fitness was at most 0.5. With C5A A14U the yeast fitness was 0.654. For C5A A14U C24U A40C, the yeast fitness was 0.564. Variant C5A A14U C27U C49G has a yeast fitness of at most 0.5. For C5A A15C C27U C30U U32G U35A A37C U54A, the yeast fitness was at most 0.5. C5A A15C C29A A42C A45G showed a yeast fitness of 0.551. For C5A A15C C29A C60G, the yeast fitness was at most 0.5. Work on C5A A15G A36G yielded a yeast fitness of at most 0.5. C5A A15G C31U gave a yeast fitness of 0.657. C5A A15G C33A C61U G67A gave a yeast fitness of at most 0.5. In the case of C5A A15G C61A, the yeast fitness is reported as at most 0.5. C5A A15G G18C C29A U54A showed a yeast fitness of at most 0.5. Variant C5A A15G G25A has a yeast fitness of 0.583. With C5A A15U A69C the yeast fitness was at most 0.5. C5A A15U C24A G25A U47C G52C showed a yeast fitness of at most 0.5. In the case of C5A A15U C31G G39A A57U C60A, the yeast fitness is reported as at most 0.5. For C5A A15U C31G G39A C49U G58A G67A, the yeast fitness was at most 0.5. Variant C5A A15U C31G G39A G58A G67A has a yeast fitness of 0.558. C5A A15U G25A U59C showed a yeast fitness of at most 0.5. Work on C5A A15U U19C C31G G39A G58A G67A yielded a yeast fitness of at most 0.5. C5A A20C A21G A65G C66U showed a yeast fitness of at most 0.5. In the case of C5A A20C A57U, the yeast fitness is reported as at most 0.5. C5A A20C C22A A36C A69C gave a yeast fitness of at most 0.5. With C5A A20C C22A C24U C31U G67A the yeast fitness was at most 0.5. Variant C5A A20C C61U has a yeast fitness of at most 0.5. Work on C5A A20G A40G C49U yielded a yeast fitness of at most 0.5. C5A A20G C49A showed a yeast fitness of 0.568. Variant C5A A20G U32G A43C A45U has a yeast fitness of at most 0.5. With C5A A20U C31G the yeast fitness was 0.585. For C5A A20U C31G C61U C66U, the yeast fitness was at most 0.5. Variant C5A A20U C31U C61U U64A has a yeast fitness of at most 0.5. With C5A A20U G23A C66U the yeast fitness was at most 0.5. Variant C5A A21C A43C G48A C66A has a yeast fitness of at most 0.5. With C5A A21C C24A A70U the yeast fitness was at most 0.5. With C5A A21C C30G C34U G38C C49U the yeast fitness was at most 0.5. In the case of C5A A21C C30G C34U G38C C49U C55U A70C, the yeast fitness is reported as at most 0.5. C5A A21C C34G G52A C62G showed a yeast fitness of 0.565. Work on C5A A21C U54C yielded a yeast fitness of at most 0.5. With C5A A21C U54G C60U the yeast fitness was at most 0.5. Work on C5A A21G yielded a yeast fitness of 0.942. C5A A21G C22G C27A C33U A40U C55G showed a yeast fitness of at most 0.5. With C5A A21G C31G the yeast fitness was 0.62. In the case of C5A A21G G23A G67C, the yeast fitness is reported as 0.591. For C5A A21U C55A, the yeast fitness was 0.572. In the case of C5A A21U C61A C62G, the yeast fitness is reported as at most 0.5. C5A A37C C49A G68U showed a yeast fitness of at most 0.5. With C5A A37C G38C C55U the yeast fitness was 0.598. Work on C5A A37G yielded a yeast fitness of 0.7. In the case of C5A A40C C46U G52C A70C, the yeast fitness is reported as at most 0.5. With C5A A40G C46A the yeast fitness was 0.773. With C5A A40U the yeast fitness was 0.849. C5A A40U C60U C61G gave a yeast fitness of 0.525. Work on C5A A42C U47A C49A G51U C61U G68A yielded a yeast fitness of at most 0.5. Variant C5A A45C has a yeast fitness of 0.81. Work on C5A A45C C46G G48C U64C yielded a yeast fitness of at most 0.5. In the case of C5A A45U C49U, the yeast fitness is reported as 0.64. Work on C5A A45U G48A G56A yielded a yeast fitness of 0.706. With C5A A57G C60G the yeast fitness was at most 0.5. With C5A A57G C61U the yeast fitness was at most 0.5. Variant C5A A57U has a yeast fitness of 0.669. Work on C5A A65C G68A yielded a yeast fitness of 0.628. Variant C5A A65C G68C has a yeast fitness of at most 0.5. C5A A65G showed a yeast fitness of 0.978. C5A A69C showed a yeast fitness of 0.919. C5A C11A C24U U26C C29U C31G showed a yeast fitness of at most 0.5. With C5A C11A C30U C31A C61A the yeast fitness was at most 0.5. C5A C11A C34A A40U gave a yeast fitness of 0.696. Variant C5A C11A G17C A43G has a yeast fitness of at most 0.5. In the case of C5A C11G A21U A65C, the yeast fitness is reported as at most 0.5. For C5A C11G A45C, the yeast fitness was at most 0.5. In the case of C5A C11G C24A C55U G63C, the yeast fitness is reported as at most 0.5. With C5A C11G C30G A36U C60A the yeast fitness was at most 0.5. C5A C11G C55U C61A gave a yeast fitness of at most 0.5. Variant C5A C11G C61G has a yeast fitness of 0.502. C5A C11G C62G gave a yeast fitness of at most 0.5. C5A C11G G25A C61A gave a yeast fitness of at most 0.5. Work on C5A C11G G41C yielded a yeast fitness of 0.561. Work on C5A C11G G41C A57G yielded a yeast fitness of 0.554. In the case of C5A C11G G41C G48C, the yeast fitness is reported as at most 0.5. With C5A C11G G41C G68U the yeast fitness was 0.524. In the case of C5A C11G G48C G67C, the yeast fitness is reported as at most 0.5. C5A C11G G51A C62U gave a yeast fitness of at most 0.5. C5A C11G U28A A40U C55A showed a yeast fitness of at most 0.5. In the case of C5A C11U A14U C27U A36U A43G C46U, the yeast fitness is reported as at most 0.5. C5A C11U A21G C24A G52A C60A A69G showed a yeast fitness of at most 0.5. C5A C11U C31G A70U showed a yeast fitness of at most 0.5. Work on C5A C11U C49U yielded a yeast fitness of at most 0.5. In the case of C5A C11U U13G C29G C33A U59A, the yeast fitness is reported as at most 0.5. Variant C5A C22A A36U A40U has a yeast fitness of at most 0.5. Variant C5A C22A A40G C60A has a yeast fitness of at most 0.5. In the case of C5A C22A C27G A43U C60A, the yeast fitness is reported as at most 0.5. For C5A C22A G50C, the yeast fitness was 0.738. C5A C22A G56A showed a yeast fitness of 0.525. C5A C22G showed a yeast fitness of 0.862. For C5A C22G A65C, the yeast fitness was 0.582. For C5A C22G C27G A36U A40C C66U, the yeast fitness was at most 0.5. Variant C5A C22G C29A A43U G68A has a yeast fitness of at most 0.5. For C5A C22G C29A G67A, the yeast fitness was 0.531. C5A C22G C49G gave a yeast fitness of 0.563. For C5A C22G C49G G68C, the yeast fitness was 0.578. With C5A C22G G25A the yeast fitness was at most 0.5. In the case of C5A C22U, the yeast fitness is reported as 0.79. In the case of C5A C22U C27G C30G, the yeast fitness is reported as at most 0.5.
